Most compounds without a hit are left out; they make up all but 3.9% or so of the library.
HSF1 inh: HSF1 inhibition; activity change, negative = inhibition, % at 7.5 µM (by protocol); NIH3T3-HGL HSE-luciferase, MG132-induced, luminescence 8 h; active compounds read low; AID 2098; 0.77% of 300,000 active;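 active means more than half of replicate wells show activity change below -50%, luminescence cut by over half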;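 further: luciferase reports HSF-1 transcriptional activity via heat shock element; 0% = median of DMSO wells and -100% = zero luminescence signal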
HSP90 inh: HSP90 refolding inhibition in rabbit reticulocyte lysate; 0.91% of 290,000 active; luciferase refolding luminescence, 3 h; inhibition, % at 5.6 µM;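 active means inhibition above the screen-wide mean plus 3 SD, computed separately per campaign, cut at about 16% in these data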;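 further: 0% = DMSO wells and 100% = 60 µM geldanamycin wells; inhibitors lower the luminescence because luciferase stays unfolded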
DNA FID counter-1: counter-screen for HCV NS3 helicase inhibitors: DNA intercalator displacement; DNA fluorescent intercalator displacement, fluorescence; inhibition, % at 7.9 µM; 0.17% of 290,000 active;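 further: 0% = vehicle and 100% = reference compound; higher means more ethidium bromide displaced from hairpin DNA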
HCV NS3 hel inh: inhibitors of Hepatitis C virus NS3 helicase. NS3 helicase DNA unwinding, Cy5 molecular beacon fluorescence. inhibition, % at 10.9 µM. 0.56% of 290,000 active. AID 1800;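 active means inhibition above the mean of all tested compounds plus 3 SD, set per campaign, cut at about 35% in these data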;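 further: 0% = DMSO wells and 100% = thioflavine S control wells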
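Test system: hepatitis C virus NS3 helicase domain fragment enzyme. Also added: annealed dual-labelled DNA beacon duplex, ATP-started. Timing: 60 min unwinding reaction at 25 °C after ATP addition. Technique: Cy5 fluorescence. Measure: % inhibition of unwinding.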
HCV core dimer: HCV core protein dimerization inhibition | TR-FRET GST/Flag-core106 dimerization, 1536-well | inhibition, % at 5 µM | AID 1899 | 0.33% of 300,000 active;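 active means inhibition above the mean of all tested compounds plus 3 SD, set per screening campaign, cut at about 45% in these data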
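assay system = GST-tagged and Flag-tagged HCV core protein residues 1-106 | controls = unlabelled core106 and no-GST-core106 wells | incubation = compound-protein-antibody incubation 4 h at 22.5 °C | probe or stimulus = Eu donor and XL665 acceptor anti-tag antibodies | read-out = % inhibition based on acceptor/donor emission ratio | signal = TR-FRET 671 and 617 nm emission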
HSF1 activator: increases HSF-1 driven luciferase reporter signal; NIH3T3-HGL HSF-1 luciferase reporter, MG132, 8 h; 100% = twice DMSO control signal; activation, % at 9 µM; 1.7% of 300,000 active;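 active means mean replicate activation of at least 50% with a set share of replicates each reaching 50%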;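 further: 0% = median of the neutral control wells and 100% = twice that signal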
NS3 hel confirm: confirmation of Hepatitis C virus NS3 helicase inhibitors; shares compounds with HCV NS3 hel inh; NS3 helicase DNA unwinding, Cy5 molecular beacon fluorescence; inhibition, % at 10.9 µM; 31% of 1,600 active;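 active means inhibition above the mean of all tested compounds plus 3 SD, cutoff set per campaign, cut at about 36% in these data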
DNA FID counter-2: counter-screen for HCV NS3 helicase inhibitors: DNA intercalator displacement; DNA fluorescent intercalator displacement, fluorescence; 4% of 1,600 active; inhibition, % at 7.9 µM; shares compounds with HCV NS3 hel inh; AID 1945;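 further: 0% = vehicle and 100% = reference compound; higher means more displacement of ethidium bromide from the DNA hairpin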
DNA FID DR: counter-screen for HCV NS3 helicase inhibitors: DNA intercalator displacement dose response; 120 tested, under 10 active; IC50, µM; fluorescent intercalator displacement from DNA, fluorescence; shares compounds with HCV NS3 hel inh; call rule not given here
An asterisk follows results filed as active; i = inactive; ? = inconclusive; . = not tested or not shown. Unless noted, no stated cut-off is given here; in the data, active means inhibition above about 37%; inactive means the rest.

SMILES	HSF1 inh	HSP90 inh	DNA FID counter-1	HCV NS3 hel inh	HCV core dimer	HSF1 activator	NS3 hel confirm	DNA FID counter-2	others
COc1ccccc1CCC(=O)N1CCC(n2nccc2NC(=O)C2CCOC2)CC1 (stereo unspecified)	-1.5	-1.3	-18.6	-0.3	-0.5	-2.2	.	.
Cc1cc(C(=O)Nc2ccccc2[N+](=O)[O-])cs1	3.4	5.7	3.2	3.2	-6.3	10.4	.	.
CCc1cc2c(=O)c(-c3nc4ccccc4n3C)c(C)oc2c(CN(CC)CC)c1O	-0.6	2.2	-1.5	10.4	5.5	4.7	.	.
CN(C)c1cccc2c(S(=O)(=O)N3CCCC3)cccc12	8.9	11.2	-24.7	36.1*	-11.8	-1.0	-12.6	-14.9
COc1ccc(-c2nc3ccccn3c2CN2CCN(c3ccccc3F)CC2)cc1	-7.5	2.5	-4.1	4.5	10.3	-7.5	.	.
c1cncc(-c2noc(CC3CCCCC3)n2)c1	2.3	-2.2	-2.6	-5.4	4.0	-25.7	.	.
CC(C(=O)NC1C=CS(=O)(=O)C1)N1C(=O)/C(=C\c2ccccc2)SC1=S (stereo unspecified)	6.0	-2.9	-43.8	6.0	4.5	28.6	.	.
Cc1ccc(S(=O)(=O)N2CCN(C(=O)COC(=O)COc3cccc4c3OC(C)(C)C4)CC2)cc1	-1.6	.	.	.	-8.1	-6.2	.	.
O=C(NCCNc1ccc(Cl)cc1[N+](=O)[O-])c1ccccc1F	37.3	-1.8	-4.9	41.1*	1.4	50.9*	0.8	14.5
O=C(N/N=C/C=C/c1ccco1)/C(=C/c1ccccc1)NC(=O)c1ccccc1	1.2	3.0	-7.2	36.5*	47.4*	-6.7	53.9*	6.1
COc1ccccc1NCC(=O)NNCC(=O)Nc1ccc(F)c(Cl)c1	3.9	-3.9	-12.8	-5.4	-7.2	25.4	.	.
CSCC[C@H](NC(=O)CCn1nnc2ccccc2c1=O)C(=O)O	-2.7	-1.6	1.7	1.4	0.1	-5.0	.	.
CCCOC(=O)/C(=C\C=C\c1ccco1)NC(=O)c1ccccc1	22.1	4.5	-27.9	40.3*	28.5	47.7	-5.5	-13.6
Clc1ccc(C2Nc3cccc4cccc(c34)N2)cc1Cl	-3.7	3.6	-0.1	58.7*	8.0	-15.3	-21.9	25.4
Cc1cc(NC(=O)c2ccc([N+](=O)[O-])cc2Cl)ccc1NC(=O)c1ccco1	.	-3.6	1.5	36.5*	-4.1	.	-7.8	14.4
Cc1cc(C(=O)N2CC=C(c3ccccc3)CC2)c2ccccc2n1	-6.9	.	.	.	4.8	-0.8	.	.
Cc1noc(NS(=O)(=O)c2ccc(NC(=O)Cc3ccc([N+](=O)[O-])cc3)cc2)c1C	1.5	-4.1	-16.4	41.6*	34.6	-8.0	29.2	-13.6
O=C(O)c1cc(N/N=C/c2c(O)ccc3ccccc23)ccc1Cl	42.8	-3.9	-7.2	11.8	-6.9	?	.	.
CCc1ccc(NC(=O)C(C)OC(=O)c2ccc(NS(=O)(=O)c3ccc(C)c([N+](=O)[O-])c3)cc2)cc1 (stereo unspecified)	-9.3	-4.0	1.4	-7.8	35.4	-21.8	.	.
CCC1C/C(=C/c2ccco2)C(=O)/C(=C/c2ccco2)C1 (stereo unspecified)	.	1.7	-20.1	46.2*	23.9	.	77.0*	12.0
Cc1scc(C(=O)N/N=C/c2ccc([N+](=O)[O-])o2)c1C	5.9	-0.6	-26.0	43.4*	-5.7	0.4	-12.5	9.1
CCOc1cccc(C2C(C(=O)c3ccc(C)o3)=C(O)C(=O)N2Cc2ccccc2)c1 (stereo unspecified)	-1.6	-1.6	-34.1	62.0*	.	5.9	78.6*	-28.6	DNA FID DR=>79.4
CN(C)c1ccc(O)c2c1CC1CC3[C@@H](N(C)C)C(=O)C(C(N)=O)=C(O)[C@]3(O)C(=O)C1=C2O (stereo partly specified)	2.6	2.9	-10.2	38.7*	5.3	-6.6	36.3*	15.7	DNA FID DR=>79.4
COCCOC(=O)c1[nH]c2c(c1C)C(=O)CC(c1ccco1)C2 (stereo unspecified)	-11.2	-2.8	-10.4	46.9*	41.7	-11.3	-6.5	1.7
O=c1cc(NCCO)c2ccccc2o1	0.3	0.0	2.9	4.9	-5.7	6.4	.	.
SMILES	HSF1 inh	HSP90 inh	DNA FID counter-1	HCV NS3 hel inh	HCV core dimer	HSF1 activator	NS3 hel confirm	DNA FID counter-2	others
Cc1cc(C)n2nc(SCC(=O)Nc3ccc(F)cc3)nc2n1	6.5	-3.4	-2.9	50.8*	-3.9	3.3	-11.8	3.4
CCc1nc2c(sc3nc4c(cc32)COC(C)(C)C4)c(=O)n1Cc1ccco1	29.5	5.6	-18.1	39.5*	8.6	?	-15.7	-13.8
CCc1nc(OCc2ccco2)c2sc3nc4c(cc3c2n1)COC(C)(C)C4	.	16.1*	-27.1	47.9*	14.3	.	-13.8	-17.7
O=S1(=O)CCOCCN1Cc1ccc(Cl)cc1Cl	-0.7	-2.5	-17.3	36.6*	2.1	-4.5	-18.0	5.7
CC(=O)Nc1ccc(OCC(=O)NCc2ccc3c(c2)OCO3)cc1	-5.9	1.8	-1.5	4.0	1.0	-10.2	.	.
Cc1cc(C)nc(OC(C(=O)O)C(OCc2ccccc2)(c2ccccc2)c2ccccc2)n1 (stereo unspecified)	2.4	-3.0	-34.7	36.6*	-14.1	18.7	73.6*	-39.8
CCCOC(=O)/C(=C\c1ccc([N+](=O)[O-])o1)NC(=O)c1ccccc1	31.4	-2.9	-20.2	38.2*	-6.4	37.7	-16.2	-4.2
COc1ccc(C)cc1Nc1nc(N)c2cc(OC)c(OC)cc2n1	6.3	-0.7	22.7	-83.4	-1.9	30.5	.	.
CCCCCC(=O)N/N=C/c1ccc([N+](=O)[O-])o1	7.5	1.3	-9.8	39.3*	1.2	3.5	-10.1	2.2
c1ccc(-c2noc(-c3cccnc3)n2)nc1	5.0	2.1	-1.8	0.6	1.1	3.2	.	.
COc1ccc(NC(=O)CC2C(=O)N(c3ccc(OC)cc3)C(=O)N2C(C)C)cc1 (stereo unspecified)	-4.3	6.5	3.3	45.6*	3.2	-6.1	-10.4	-4.8
O=C(/C=C/c1ccc(S(=O)(=O)N2CCOCC2)cc1)NC(=S)Nc1ccc(N2CCOCC2)cc1	-0.1	-0.7	-10.8	-3.4	15.0	18.2	.	.
CCOC(=O)N1CCC(NC(=O)c2cc(C(=O)Nc3ccc(S(=O)(=O)N4CCCCC4)cc3)ccc2CO)CC1	-3.8	0.9	-26.3	-4.1	1.1	-7.1	.	.
O=C(O)c1ccc2c(c1)[C@@H]1C=CC[C@@H]1[C@H](c1ccccn1)N2	0.1	5.6	-20.3	59.4*	0.6	0.6	60.0*	2.8
CCOC(=O)CN1CCS(=O)(=O)CC1	-5.8	0.6	-0.2	-7.5	1.5	-12.4	.	.
